Measurements published in ChEMBL document CHEMBL1134373, “A potent, nonpeptidyl 1H-quinolone antagonist for the gonadotropin-releasing hormone receptor” (J Med Chem, 2001).

Experiments:
[1] = Area under curve was determined after intravenous administration of a dose of 0.5 mg/kg; type: ADME, organism-based; parameters: dose 0.5 mg/kg, route intravenous; settings: in vivo
Summary of the method: (§1)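 Male rhesus monkeys received a single iv dose in ethanol/PEG400/saline (10/40/50, v/v/v) via the brachiocephalic vein. Femoral vein blood was drawn at 5, 15, 30 min and 1, 2, 4, 6, 8, 24 h. Plasma was extracted with ethyl acetate and assayed by LC/MS/MS against an internal standard (LOQ 2.0 ng/mL). AUC came from linear/log trapezoidal rule with extrapolation by Ct/λ; t1/2 = 0.693/λ; Clp = dose/AUC(0-∞).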

[2] = Area under curve was determined after intravenous administration of a dose of 3 mg/kg; type: ADME, organism-based; parameters: dose 3 mg/kg, route intravenous; settings: in vivo; summary of the method: as §1
[3] = Half life period was determined after intravenous administration of 0.5 mg/kg; type: ADME, organism-based; parameters: dose 0.5 mg/kg, route intravenous; settings: in vivo; summary of the method: as §1
[4] = Half life period was determined after intravenous administration of 3 mg/kg; type: ADME, organism-based; parameters: dose 3 mg/kg, route intravenous; settings: in vivo; summary of the method: as §1
[5] = Plasma clearance was determined fter intravenous administration of a dose of 0.5 mg/kg; type: ADME, organism-based; parameters: dose 0.5 mg/kg, route intravenous; settings: read-out: ClP; summary of the method: as §1
[6] = Plasma clearance was determined fter intravenous administration of a dose of 3 mg/kg; type: ADME, organism-based; parameters: dose 3 mg/kg, route intravenous; settings: read-out: ClP; summary of the method: as §1
[7] = molecular target: T1, Gonadotropin-releasing hormone receptor (Rattus norvegicus, UniProt P30969); assay: In vitro inhibition of binding to GnRH receptor in rat
T1 sequence (P30969 whole entry): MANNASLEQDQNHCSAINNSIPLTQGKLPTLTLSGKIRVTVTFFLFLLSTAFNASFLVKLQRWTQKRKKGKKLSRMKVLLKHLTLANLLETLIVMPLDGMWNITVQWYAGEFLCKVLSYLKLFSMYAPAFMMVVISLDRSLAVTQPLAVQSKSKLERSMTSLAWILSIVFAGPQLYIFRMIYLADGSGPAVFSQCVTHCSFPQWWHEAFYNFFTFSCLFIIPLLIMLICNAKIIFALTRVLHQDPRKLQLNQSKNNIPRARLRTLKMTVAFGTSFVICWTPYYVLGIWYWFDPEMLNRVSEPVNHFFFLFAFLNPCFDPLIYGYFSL
Summary of the method: (§2)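 Crude membranes came from rat pituitary (rat) or from CHO-K1 cells stably expressing human GnRH receptor (human). Competition was run against [125I-Tyr5]buserelin (1000 Ci/mmol) in 50 mM Tris-HCl pH 7.5 with 2 mM MgCl2 and 0.1% BSA. IC50 is the concentration giving 50% inhibition of specific binding.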

[8] = molecular target: T1, Gonadotropin-releasing hormone receptor; assay: Functional antagonism at GnRH receptor in rat (PI turnover)
[9] = molecular target: T2, Gonadotropin-releasing hormone receptor (Homo sapiens, UniProt P30968); assay: Functional antagonism at the human GnRH receptor (PI turnover)
T2 sequence (P30968 whole entry): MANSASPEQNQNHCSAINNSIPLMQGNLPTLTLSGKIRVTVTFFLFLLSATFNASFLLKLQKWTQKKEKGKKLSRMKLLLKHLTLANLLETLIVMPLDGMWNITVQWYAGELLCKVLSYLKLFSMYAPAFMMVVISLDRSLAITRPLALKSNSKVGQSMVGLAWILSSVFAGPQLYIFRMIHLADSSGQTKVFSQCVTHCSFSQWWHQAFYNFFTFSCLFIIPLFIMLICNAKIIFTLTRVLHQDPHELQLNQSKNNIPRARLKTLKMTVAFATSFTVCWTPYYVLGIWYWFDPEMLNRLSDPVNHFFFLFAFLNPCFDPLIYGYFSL
Summary of the method: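 CHO cells stably expressing human GnRH receptor were labelled 48 h with 1 μCi [3H]inositol in inositol-free F12 with 10% dialyzed FBS. After washing with PBS containing 10 mM LiCl, cells were preincubated with graded compound for 2 h at 37 °C. 0.5 nM GnRH was then added for 60 min, followed by formic acid lysis. IC50 is inhibition of GnRH-stimulated PI hydrolysis.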

[10] = molecular target: T2, Gonadotropin-releasing hormone receptor; assay: In vitro inhibition of binding to GnRH receptor in human; summary of the method: as §2

Cc1cc(-c2c(OCC[C@@H]3CCN3)c3cc(C(=O)Nc4ccncn4)c(Cl)cc3[nH]c2=O)cc(C)c1C
AUC [1]: 303 ng·h/mL
AUC [2]: 1320 ng·h/mL
half-life [3]: 9.5 h
half-life [4]: 5 h
clearance [5]: 30 mL/min/kg
clearance [6]: 33 mL/min/kg
IC50 [7]: 4 nM
IC50 [8]: 81 nM
IC50 [9]: 1 nM
IC50 [10]: 0.44 nM
